Results published in ChEMBL document CHEMBL5712908, “A genome-wide RNAi screen reveals essential therapeutic targets of breast cancer stem cells” (2019).
Calls of active or inactive are those of the source. The rule behind the calls is not given here.

Experiments:
[1] = test system: SUM-159-PT; assay: Anticancer activity against human SUM159 cells assessed as decrease in primary tumor sphere formation incubated for 72 hrs by Extreme limiting dilution analysis; type: functional, cell-based
Summary of the method: (§1)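 Cells drug-treated in adherent culture for 72 h, then plated as single cells in ultra-low attachment 96-well plates in serum-free mammary epithelium basal medium. Plating at 25/10/5/3/2/1 cells per well, 18–36 wells per condition. Wells with ≥1 sphere after 10 days scored positive. Secondary spheres were made by dissociating primary spheres. Frequency by ELDA; n = 4; pairwise chi-square test.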

[2] = test system: SUM-159-PT; assay: Anticancer activity against human SUM159 cells assessed as decrease in secondary tumor sphere formation incubated for 72 hrs by Extreme limiting dilution analysis; type: functional, cell-based; summary of the method: as §1
[3] = molecular target: T1, Double-stranded RNA-specific editase 1 (Homo sapiens) (UniProt P78563); assay: Inhibition of ADARB1 in human S68 cells assessed as K-score by measuring ALDHbr cells by LSR2 cytometer; type: cell-based
T1 sequence (whole entry): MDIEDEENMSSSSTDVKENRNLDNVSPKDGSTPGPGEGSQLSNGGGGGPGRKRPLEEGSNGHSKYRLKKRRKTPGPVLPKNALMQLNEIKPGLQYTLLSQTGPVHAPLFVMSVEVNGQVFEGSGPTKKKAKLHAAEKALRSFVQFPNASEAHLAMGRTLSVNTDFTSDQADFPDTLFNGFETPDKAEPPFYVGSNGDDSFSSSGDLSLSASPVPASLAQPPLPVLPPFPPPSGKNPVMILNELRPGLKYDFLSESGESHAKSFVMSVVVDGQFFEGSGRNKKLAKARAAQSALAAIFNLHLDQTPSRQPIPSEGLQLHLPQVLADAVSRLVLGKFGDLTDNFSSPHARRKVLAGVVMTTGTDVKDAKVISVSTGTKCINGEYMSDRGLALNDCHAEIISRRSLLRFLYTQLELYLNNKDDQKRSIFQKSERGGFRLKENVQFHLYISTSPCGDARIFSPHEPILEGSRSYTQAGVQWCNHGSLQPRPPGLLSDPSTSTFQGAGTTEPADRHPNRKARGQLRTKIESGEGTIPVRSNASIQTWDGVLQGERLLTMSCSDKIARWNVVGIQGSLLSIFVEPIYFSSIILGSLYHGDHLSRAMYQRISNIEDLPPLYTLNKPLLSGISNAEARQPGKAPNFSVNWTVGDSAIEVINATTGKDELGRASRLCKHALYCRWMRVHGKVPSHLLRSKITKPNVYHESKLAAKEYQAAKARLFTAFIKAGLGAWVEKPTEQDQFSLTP
Summary of the method: (§2)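 Breast cancer lines exposed continuously for 72 h in adherent culture to a range of doses centred on the MTS-derived IC50 (72 h MTS, absorbance 540 nm). ALDHbr fraction measured by ALDEFLUOR flow cytometry (LSR2) with DEAB control. K-score = linear regression coefficient between untreated condition and the log10 dose at which ALDHbr proportion changes by 50% versus control.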

[4] = molecular target: T1, Double-stranded RNA-specific editase 1 (Homo sapiens); assay: Inhibition of ADARB1 in human BrCa-MZ-01cells assessed as K-score by measuring ALDHbr cells by LSR2 cytometer; type: cell-based; summary of the method: as §2
[5] = molecular target: T1, Double-stranded RNA-specific editase 1 (Homo sapiens); assay: Inhibition of ADARB1 in human SUM159 cells assessed as K-score by measuring ALDHbr cells by LSR2 cytometer; type: cell-based; summary of the method: as §2
[6] = molecular target: T1, Double-stranded RNA-specific editase 1 (Homo sapiens); assay: Inhibition of ADARB1 in human SUM149 cells assessed as K-score by measuring ALDHbr cells by LSR2 cytometer; type: cell-based; summary of the method: as §2
[7] = molecular target: T1, Double-stranded RNA-specific editase 1 (Homo sapiens); assay: Inhibition of ADARB1 in human MDA-MB-436 cells assessed as K-score by measuring ALDHbr cells by LSR2 cytometer; type: cell-based; summary of the method: as §2
[8] = molecular target: Histone acetyltransferase p300 (Homo sapiens) (UniProt Q09472); assay: Inhibition of EP300 in human S68 cells assessed as K-score by measuring ALDHbr cells by LSR2 cytometer; type: cell-based; summary of the method: as §2
Histone acetyltransferase p300 (Homo sapiens), sequence (Q09472 whole entry): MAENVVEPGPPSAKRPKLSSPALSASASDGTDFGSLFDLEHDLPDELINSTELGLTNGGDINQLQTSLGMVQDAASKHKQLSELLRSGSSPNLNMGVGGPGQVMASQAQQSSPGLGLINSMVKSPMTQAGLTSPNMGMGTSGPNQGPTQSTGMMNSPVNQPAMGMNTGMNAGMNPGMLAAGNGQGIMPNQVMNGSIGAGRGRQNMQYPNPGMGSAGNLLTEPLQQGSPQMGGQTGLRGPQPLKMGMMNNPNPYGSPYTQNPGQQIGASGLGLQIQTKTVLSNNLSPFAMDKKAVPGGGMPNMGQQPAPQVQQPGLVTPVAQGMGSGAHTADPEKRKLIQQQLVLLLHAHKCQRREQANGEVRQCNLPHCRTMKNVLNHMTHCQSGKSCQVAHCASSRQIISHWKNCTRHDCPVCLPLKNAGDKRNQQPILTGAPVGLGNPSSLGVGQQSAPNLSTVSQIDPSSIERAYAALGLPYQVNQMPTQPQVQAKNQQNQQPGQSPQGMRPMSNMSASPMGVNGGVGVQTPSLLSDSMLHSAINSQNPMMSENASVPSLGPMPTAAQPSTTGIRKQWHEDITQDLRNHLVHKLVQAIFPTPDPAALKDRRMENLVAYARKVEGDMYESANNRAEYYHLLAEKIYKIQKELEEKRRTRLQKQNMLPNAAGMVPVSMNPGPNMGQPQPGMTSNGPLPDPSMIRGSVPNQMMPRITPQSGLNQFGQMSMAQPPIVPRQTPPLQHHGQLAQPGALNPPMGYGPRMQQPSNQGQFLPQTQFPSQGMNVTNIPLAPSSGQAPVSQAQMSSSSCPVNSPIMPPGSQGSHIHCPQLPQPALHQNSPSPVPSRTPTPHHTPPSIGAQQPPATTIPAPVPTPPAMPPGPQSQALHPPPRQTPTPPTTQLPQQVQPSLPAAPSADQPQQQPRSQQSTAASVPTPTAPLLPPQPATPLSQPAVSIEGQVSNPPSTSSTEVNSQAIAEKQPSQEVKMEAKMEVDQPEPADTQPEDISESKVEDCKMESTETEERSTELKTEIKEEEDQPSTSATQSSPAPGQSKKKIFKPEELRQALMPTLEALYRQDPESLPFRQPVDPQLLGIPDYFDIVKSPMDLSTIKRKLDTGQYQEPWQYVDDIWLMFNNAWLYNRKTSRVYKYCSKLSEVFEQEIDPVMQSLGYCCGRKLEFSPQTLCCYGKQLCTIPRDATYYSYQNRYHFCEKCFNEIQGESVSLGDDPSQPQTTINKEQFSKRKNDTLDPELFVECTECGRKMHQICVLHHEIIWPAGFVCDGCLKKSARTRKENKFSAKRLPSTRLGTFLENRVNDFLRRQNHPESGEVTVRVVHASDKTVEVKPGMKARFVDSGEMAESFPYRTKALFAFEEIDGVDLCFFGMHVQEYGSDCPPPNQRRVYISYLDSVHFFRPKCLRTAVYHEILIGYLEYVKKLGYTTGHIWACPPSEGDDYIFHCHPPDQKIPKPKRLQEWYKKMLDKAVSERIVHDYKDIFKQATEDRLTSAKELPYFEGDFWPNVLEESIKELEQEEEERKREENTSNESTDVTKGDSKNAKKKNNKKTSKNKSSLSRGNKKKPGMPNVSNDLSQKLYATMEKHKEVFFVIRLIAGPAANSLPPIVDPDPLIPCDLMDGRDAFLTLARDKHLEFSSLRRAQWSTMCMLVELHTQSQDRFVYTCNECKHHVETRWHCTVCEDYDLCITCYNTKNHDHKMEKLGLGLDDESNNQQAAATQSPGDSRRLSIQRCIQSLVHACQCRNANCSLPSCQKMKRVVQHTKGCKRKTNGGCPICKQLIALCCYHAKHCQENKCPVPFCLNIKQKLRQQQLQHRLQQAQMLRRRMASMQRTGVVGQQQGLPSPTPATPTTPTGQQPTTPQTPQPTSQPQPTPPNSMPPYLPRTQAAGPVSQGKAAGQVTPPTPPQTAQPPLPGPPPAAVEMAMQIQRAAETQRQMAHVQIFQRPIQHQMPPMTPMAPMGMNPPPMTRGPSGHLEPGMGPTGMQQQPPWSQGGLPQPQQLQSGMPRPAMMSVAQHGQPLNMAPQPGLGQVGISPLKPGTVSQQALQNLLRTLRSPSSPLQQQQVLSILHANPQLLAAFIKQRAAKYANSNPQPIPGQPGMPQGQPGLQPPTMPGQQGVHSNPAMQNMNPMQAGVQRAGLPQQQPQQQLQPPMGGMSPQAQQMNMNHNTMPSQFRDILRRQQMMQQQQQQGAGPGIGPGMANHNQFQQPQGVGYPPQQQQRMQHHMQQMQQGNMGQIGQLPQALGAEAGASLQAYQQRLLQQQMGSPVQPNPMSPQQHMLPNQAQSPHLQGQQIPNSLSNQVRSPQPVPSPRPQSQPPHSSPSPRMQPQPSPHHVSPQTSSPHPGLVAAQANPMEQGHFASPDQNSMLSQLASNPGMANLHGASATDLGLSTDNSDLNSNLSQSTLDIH

[9] = molecular target: Histone acetyltransferase p300 (Homo sapiens) (UniProt Q09472); assay: Inhibition of EP300 in human BrCa-MZ-01 cells assessed as K-score by measuring ALDHbr cells by LSR2 cytometer; type: cell-based; summary of the method: as §2
[10] = molecular target: Histone acetyltransferase p300 (Homo sapiens) (UniProt Q09472); assay: Inhibition of EP300 in human SUM159 cells assessed as K-score by measuring ALDHbr cells by LSR2 cytometer; type: cell-based; summary of the method: as §2
[11] = molecular target: Histone acetyltransferase p300 (Homo sapiens) (UniProt Q09472); assay: Inhibition of EP300 in human SUM149 cells assessed as K-score by measuring ALDHbr cells by LSR2 cytometer; type: cell-based; summary of the method: as §2
[12] = molecular target: Histone acetyltransferase p300 (Homo sapiens) (UniProt Q09472); assay: Inhibition of EP300 in human MDA-MB-436 cells assessed as K-score by measuring ALDHbr cells by LSR2 cytometer; type: cell-based; summary of the method: as §2
[13] = molecular target: Runt-related transcription factor 1 (Homo sapiens) (UniProt Q01196); assay: Inhibition of RUNX1 in human S68 cells assessed as K-score by measuring ALDHbr cells by LSR2 cytometer; type: cell-based
Runt-related transcription factor 1 (Homo sapiens), sequence (Q01196 whole entry): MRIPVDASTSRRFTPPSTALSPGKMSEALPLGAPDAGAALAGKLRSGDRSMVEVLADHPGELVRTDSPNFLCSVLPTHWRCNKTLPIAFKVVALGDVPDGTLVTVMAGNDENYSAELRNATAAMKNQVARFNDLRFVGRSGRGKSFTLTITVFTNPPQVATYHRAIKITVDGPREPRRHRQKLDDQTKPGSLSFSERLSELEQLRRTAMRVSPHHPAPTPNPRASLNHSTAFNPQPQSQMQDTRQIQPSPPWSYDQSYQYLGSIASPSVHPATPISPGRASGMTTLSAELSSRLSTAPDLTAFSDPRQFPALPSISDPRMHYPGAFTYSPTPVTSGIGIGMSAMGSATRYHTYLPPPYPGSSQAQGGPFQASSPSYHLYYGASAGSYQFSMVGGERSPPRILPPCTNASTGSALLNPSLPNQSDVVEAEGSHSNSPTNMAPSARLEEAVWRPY
Summary of the method: (§3)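 Cell lines exposed for 72 h in adherent culture to a range of concentrations centred on the MTS-derived IC50. ALDHbr proportion measured by ALDEFLUOR flow cytometry (LSR2). K-score is the linear regression coefficient, on log10-transformed doses, between the untreated condition and the dose predicted to give a 50% decrease or increase in ALDHbr proportion versus control.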

[14] = molecular target: Runt-related transcription factor 1 (Homo sapiens) (UniProt Q01196); assay: Inhibition of RUNX1 in human BrCa-MZ-01 cells assessed as K-score by measuring ALDHbr cells by LSR2 cytometer; type: cell-based; summary of the method: as §3
[15] = molecular target: Runt-related transcription factor 1 (Homo sapiens) (UniProt Q01196); assay: Inhibition of RUNX1 in human SUM159 cells assessed as K-score by measuring ALDHbr cells by LSR2 cytometer; type: cell-based; summary of the method: as §3
[16] = molecular target: Runt-related transcription factor 1 (Homo sapiens) (UniProt Q01196); assay: Inhibition of RUNX1 in human SUM149 cells assessed as K-score by measuring ALDHbr cells by LSR2 cytometer; type: cell-based; summary of the method: as §3
[17] = molecular target: Runt-related transcription factor 1 (Homo sapiens) (UniProt Q01196); assay: Inhibition of RUNX1 in human MDA-MB-436 cells assessed as K-score by measuring ALDHbr cells by LSR2 cytometer; type: cell-based; summary of the method: as §3
[18] = test system: Proteasome; assay: Inhibition of proteasome in human S68 cells assessed as K-score by measuring ALDHbr cells by LSR2 cytometer; conditions: condition breast cancer; summary of the method: as §2
[19] = test system: Proteasome; assay: Inhibition of proteasome in human BrCa-MZ-01 cells assessed as K-score by measuring ALDHbr cells by LSR2 cytometer; conditions: condition breast cancer; summary of the method: as §2
[20] = test system: Proteasome; assay: Inhibition of proteasome in human SUM159 cells assessed as K-score by measuring ALDHbr cells by LSR2 cytometer; conditions: condition breast cancer; summary of the method: as §2
[21] = test system: Proteasome; assay: Inhibition of proteasome in human SUM149 cells assessed as K-score by measuring ALDHbr cells by LSR2 cytometer; conditions: condition breast cancer; summary of the method: as §2
[22] = test system: Proteasome; assay: Inhibition of proteasome in human MDA-MB-436 cells assessed as K-score by measuring ALDHbr cells by LSR2 cytometer; conditions: condition breast cancer; summary of the method: as §2

`CCCc1cc(C)[nH]c(=O)c1CNC(=O)c1cc(-c2ccnc(N3CCN(C)CC3)c2)cc2c1cnn2C(C)C` was tested, and the Activity [1] was “inactive” and the Activity [2] was “inactive”.
Work on `Nc1ncnc2c1nnn2[C@@H]1O[C@H](CO)[C@@H](O)[C@H]1O` yielded an Activity [3] of -0.01, an Activity [4] of -0.01 and an Activity [5] of -0.11. It also gave an Activity [6] of 0.12 and an Activity [7] of -0.02.
`COc1ccc(CCc2nc3cc(-c4c(C)noc4C)ccc3n2C[C@H](C)N2CCOCC2)cc1Cl` was tested, and the Activity [8] was 0.08, the Activity [9] was -0.01 and the Activity [10] was -0.02. For the same compound, the Activity [11] was 0.1 and the Activity [12] was -0.04.
For `O=C1CN=C(c2ccc[nH]2)c2cc(Cl)ccc2N1`, the Activity [13] was -0.07, the Activity [14] was -0.04 and the Activity [15] was 0.09. It also gave an Activity [16] of -0.04 and an Activity [17] of 0.
Compound `CC(C)C[C@H](NC(=O)[C@H](CCc1ccccc1)NC(=O)CN1CCOCC1)C(=O)N[C@@H](Cc1ccccc1)C(=O)N[C@@H](CC(C)C)C(=O)[C@@]1(C)CO1` [CARFILZOMIB] has an Activity [18] of -0.09, an Activity [19] of -0.08 and an Activity [20] of 0.01. For the same compound, the Activity [21] was -0.03 and the Activity [22] was -0.08.
`CC(C)C[C@H](NC(=O)[C@H](Cc1ccccc1)NC(=O)c1cnccn1)B(O)O` [BORTEZOMIB] showed an Activity [18] of -0.14, an Activity [19] of -0.07 and an Activity [20] of 0.07. It also gave an Activity [21] of -0.11 and an Activity [22] of -0.06.
